Source: ChEMBL document CHEMBL1938274, “Discovery of potent and specific CXCR3 antagonists” (Bioorg Med Chem Lett, 2012)

Tested on: not listed separately
Assay: Volume of distribution at steady state in rat at 0.5 mg/kg, iv
Type: ADME, organism-based
Set-up: dose 0.5 mg/kg, route intravenous
Conditions: in vivo, read-out: Vdss
How it was run: (§1)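 Single intravenous dose in 10% N,N-dimethylacetamide, 10% ethanol, 30% propylene glycol, 50% water: 1 mg/kg mouse; 0.5 mg/kg rat, beagle dog, cynomolgus monkey. Plasma clearance also given as percent of hepatic blood flow.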

| Vd | Structure (SMILES) |
| --- | --- |
| 1.9 L/kg | C[C@H](c1nc2ncccc2c(=O)n1-c1ccc(Cl)cc1)N(CC1CCS(=O)(=O)CC1)C(=O)Cc1ccc(F)c(C(F)(F)F)c1 |

Target: Cytochrome P450 3A4 (Homo sapiens, UniProt P08684)
Assay: Inhibition of CYP3A4
Type: ADME
Conditions: not given

Sequence of Cytochrome P450 3A4 (P08684 whole entry): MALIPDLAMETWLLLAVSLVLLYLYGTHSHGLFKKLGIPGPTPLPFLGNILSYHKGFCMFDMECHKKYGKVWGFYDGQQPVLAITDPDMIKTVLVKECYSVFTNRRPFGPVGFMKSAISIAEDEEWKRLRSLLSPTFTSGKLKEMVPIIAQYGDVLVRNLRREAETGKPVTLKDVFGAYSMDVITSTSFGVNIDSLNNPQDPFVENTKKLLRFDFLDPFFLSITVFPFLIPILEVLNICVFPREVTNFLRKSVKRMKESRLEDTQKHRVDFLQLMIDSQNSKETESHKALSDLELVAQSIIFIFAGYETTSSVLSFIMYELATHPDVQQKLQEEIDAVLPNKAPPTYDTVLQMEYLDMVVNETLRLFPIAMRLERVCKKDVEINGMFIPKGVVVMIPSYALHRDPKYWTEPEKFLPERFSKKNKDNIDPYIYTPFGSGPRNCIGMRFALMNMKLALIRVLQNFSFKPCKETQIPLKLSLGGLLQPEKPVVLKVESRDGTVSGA

| IC50 | Structure (SMILES) |
| --- | --- |
| > 10 µM | C[C@H](c1nc2ncccc2c(=O)n1-c1ccc(Cl)cc1)N(CC1CCS(=O)(=O)CC1)C(=O)Cc1ccc(F)c(C(F)(F)F)c1 |

Tested on: not listed separately
Assay: Apparent oral bioavailability in mouse at 5 mg/kg
Type: ADME, organism-based
Conditions: in vivo, read-out: Fapp

| bioavailability | Structure (SMILES) |
| --- | --- |
| 45% | C[C@H](c1nc2ncccc2c(=O)n1-c1ccc(Cl)cc1)N(CC1CCS(=O)(=O)CC1)C(=O)Cc1ccc(F)c(C(F)(F)F)c1 |

Tested on: not listed separately
Assay: Mean residence time in rat at 0.5 mg/kg, iv
Type: ADME, organism-based
Set-up: dose 0.5 mg/kg, route intravenous
Conditions: in vivo
How it was run: as §1

| MRT | Structure (SMILES) |
| --- | --- |
| 3.5 h | C[C@H](c1nc2ncccc2c(=O)n1-c1ccc(Cl)cc1)N(CC1CCS(=O)(=O)CC1)C(=O)Cc1ccc(F)c(C(F)(F)F)c1 |

Tested on: not listed separately
Assay: Mean residence time in mouse at 1 mg/kg, iv
Type: ADME, organism-based
Set-up: dose 1 mg/kg, route intravenous
Conditions: in vivo
How it was run: as §1

| MRT | Structure (SMILES) |
| --- | --- |
| 3.9 h | C[C@H](c1nc2ncccc2c(=O)n1-c1ccc(Cl)cc1)N(CC1CCS(=O)(=O)CC1)C(=O)Cc1ccc(F)c(C(F)(F)F)c1 |

Tested on: not listed separately
Assay: Half life in cynomolgus monkey at 0.5 mg/kg, iv
Type: ADME, organism-based, Macaca fascicularis
Set-up: dose 0.5 mg/kg, route intravenous
Conditions: in vivo
How it was run: as §1

| half-life | Structure (SMILES) |
| --- | --- |
| 9 h | C[C@H](c1nc2ncccc2c(=O)n1-c1ccc(Cl)cc1)N(CC1CCS(=O)(=O)CC1)C(=O)Cc1ccc(F)c(C(F)(F)F)c1 |

Tested on: not listed separately
Assay: Clearance in Beagle dog at 0.5 mg/kg, iv
Type: ADME, organism-based, Canis lupus familiaris
Set-up: dose 0.5 mg/kg, route intravenous
Conditions: in vivo
How it was run: as §1

| clearance | Structure (SMILES) |
| --- | --- |
| 25 mL/min/kg | C[C@H](c1nc2ncccc2c(=O)n1-c1ccc(Cl)cc1)N(CC1CCS(=O)(=O)CC1)C(=O)Cc1ccc(F)c(C(F)(F)F)c1 |

Tested on: Rattus norvegicus
Assay: Clearance in rat at 0.5 mg/kg, iv
Type: ADME, organism-based
Set-up: dose 0.5 mg/kg, route intravenous
Conditions: in vivo
How it was run: as §1

| CL | Structure (SMILES) |
| --- | --- |
| 8.17 mL/min/kg | C[C@H](c1nc2ncccc2c(=O)n1-c1ccc(Cl)cc1)N(CC1CCS(=O)(=O)CC1)C(=O)Cc1ccc(F)c(C(F)(F)F)c1 |

Tested on: not listed separately
Assay: Half life in Beagle dog at 0.5 mg/kg, iv
Type: ADME, organism-based, Canis lupus familiaris
Set-up: dose 0.5 mg/kg, route intravenous
Conditions: in vivo
How it was run: as §1

| half-life | Structure (SMILES) |
| --- | --- |
| 1 h | C[C@H](c1nc2ncccc2c(=O)n1-c1ccc(Cl)cc1)N(CC1CCS(=O)(=O)CC1)C(=O)Cc1ccc(F)c(C(F)(F)F)c1 |

Tested on: Mus musculus
Assay: Hepatic blood flow in mouse at 1 mg/kg, iv
Type: ADME, organism-based, Liver
Set-up: dose 1 mg/kg, route intravenous
Conditions: in vivo
How it was run: as §1

| QH | Structure (SMILES) |
| --- | --- |
| 3% | C[C@H](c1nc2ncccc2c(=O)n1-c1ccc(Cl)cc1)N(CC1CCS(=O)(=O)CC1)C(=O)Cc1ccc(F)c(C(F)(F)F)c1 |

Tested on: not listed separately
Assay: Apparent oral bioavailability in cynomolgus monkey at 2 mg/kg
Type: ADME, organism-based, Macaca fascicularis
Conditions: in vivo, read-out: Fapp

| bioavailability | Structure (SMILES) |
| --- | --- |
| 44% | C[C@H](c1nc2ncccc2c(=O)n1-c1ccc(Cl)cc1)N(CC1CCS(=O)(=O)CC1)C(=O)Cc1ccc(F)c(C(F)(F)F)c1 |

Tested on: Blood
Assay: Drug level in C57BL/6 mouse blood at 1 mg/kg, sc after 1 hr
Type: ADME, organism-based
Set-up: dose 1 mg/kg, route subcutaneous
Conditions: in vivo
How it was run: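 C57BL/6 mice given bleomycin intra-tracheally and dosed subcutaneously by osmotic mini-pump for 6 days; plasma collected to measure drug level, reported 1 h post dose.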

| Drug uptake | Structure (SMILES) |
| --- | --- |
| 1.3 µM | C[C@H](c1nc2ncccc2c(=O)n1-c1ccc(Cl)cc1)N(CC1CCS(=O)(=O)CC1)C(=O)Cc1ccc(F)c(C(F)(F)F)c1 |

Tested on: PBL
Assay: Toxicity in human PBL assessed as chromosomal aberrations at 7.81 to 1000 ug/mL
Type: cell-based
Conditions: not given
How it was run: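 Cultured human peripheral blood lymphocytes exposed at 7.81–1000 μg/mL, with and without S9 metabolic activation; chromosomal aberrations scored.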

| Structure (SMILES) | Activity |
| --- | --- |
| C[C@H](c1nc2ncccc2c(=O)n1-c1ccc(Cl)cc1)N(CC1CCS(=O)(=O)CC1)C(=O)Cc1ccc(F)c(C(F)(F)F)c1 | Non-toxic |

Tested on: not listed separately
Assay: Clearance in cynomolgus monkey at 0.5 mg/kg, iv
Type: ADME, organism-based, Macaca fascicularis
Set-up: dose 0.5 mg/kg, route intravenous
Conditions: in vivo
How it was run: as §1

| clearance | Structure (SMILES) |
| --- | --- |
| 2 mL/min/kg | C[C@H](c1nc2ncccc2c(=O)n1-c1ccc(Cl)cc1)N(CC1CCS(=O)(=O)CC1)C(=O)Cc1ccc(F)c(C(F)(F)F)c1 |

Tested on: not listed separately
Assay: Clearance in mouse at 1 mg/kg, iv
Type: ADME, organism-based
Set-up: dose 1 mg/kg, route intravenous
Conditions: in vivo
How it was run: as §1

| clearance | Structure (SMILES) |
| --- | --- |
| 2.17 mL/min/kg | C[C@H](c1nc2ncccc2c(=O)n1-c1ccc(Cl)cc1)N(CC1CCS(=O)(=O)CC1)C(=O)Cc1ccc(F)c(C(F)(F)F)c1 |

Tested on: not listed separately
Assay: Volume of distribution at steady state in Beagle dog at 0.5 mg/kg, iv
Type: ADME, organism-based, Canis lupus familiaris
Set-up: dose 0.5 mg/kg, route intravenous
Conditions: in vivo, read-out: Vdss
How it was run: as §1

| Vd | Structure (SMILES) |
| --- | --- |
| 1.4 L/kg | C[C@H](c1nc2ncccc2c(=O)n1-c1ccc(Cl)cc1)N(CC1CCS(=O)(=O)CC1)C(=O)Cc1ccc(F)c(C(F)(F)F)c1 |

Tested on: not listed separately
Assay: Half life in rat at 0.5 mg/kg, iv
Type: ADME, organism-based
Set-up: dose 0.5 mg/kg, route intravenous
Conditions: in vivo
How it was run: as §1

| half-life | Structure (SMILES) |
| --- | --- |
| 4 h | C[C@H](c1nc2ncccc2c(=O)n1-c1ccc(Cl)cc1)N(CC1CCS(=O)(=O)CC1)C(=O)Cc1ccc(F)c(C(F)(F)F)c1 |

Tested on: not listed separately
Assay: Volume of distribution at steady state in cynomolgus monkey at 0.5 mg/kg, iv
Type: ADME, organism-based, Macaca fascicularis
Set-up: dose 0.5 mg/kg, route intravenous
Conditions: in vivo, read-out: Vdss
How it was run: as §1

| Vd | Structure (SMILES) |
| --- | --- |
| 1.2 L/kg | C[C@H](c1nc2ncccc2c(=O)n1-c1ccc(Cl)cc1)N(CC1CCS(=O)(=O)CC1)C(=O)Cc1ccc(F)c(C(F)(F)F)c1 |

Tested on: not listed separately
Assay: Fraction unbound in cynomolgus monkey plasma
Type: ADME, cell-free, Macaca fascicularis
Conditions: not given

| fraction unbound | Structure (SMILES) |
| --- | --- |
| 0.037 | C[C@H](c1nc2ncccc2c(=O)n1-c1ccc(Cl)cc1)N(CC1CCS(=O)(=O)CC1)C(=O)Cc1ccc(F)c(C(F)(F)F)c1 |

Tested on: not listed separately
Assay: Fraction unbound in Beagle dog plasma
Type: ADME, cell-free, Canis lupus familiaris
Conditions: not given

| fraction unbound | Structure (SMILES) |
| --- | --- |
| 0.015 | C[C@H](c1nc2ncccc2c(=O)n1-c1ccc(Cl)cc1)N(CC1CCS(=O)(=O)CC1)C(=O)Cc1ccc(F)c(C(F)(F)F)c1 |
